# According to ChEMBL document CHEMBL1123238, “Binding requirements of phenolic phenylethylamines in the benzonorbornene skeleton at the active site of phenylethanolamine N-methyltransferase” (J Med Chem, 1986):
# B1: Phenylethanolamine N-methyltransferase (Bos taurus), P10938 (protein)
# chain: MSGTDRSQAAGAVPDSDPGLAAVSSAYQRFEPRAYLRNNYAPPRGDLSCPDGVGPWKLRCLAQTFATGEVSGRTLIDIGSGPTIYQLLSACAHFEDITMTDFLEVNRQELRLWLREEPGAFDWSVYSQHVCLIEGKGESWQEKECQLRARVKRILPIDVHRPQPLGAGGLAPLPADALVSAFCLEAVSPDLASFQRALDHITTLLRPGGHLLLIGALEESWYLAGEARLAVVPVREEEVREALVRTATRCGICARTPMPAHLQTGVDDVKGIFFTRAQKKVGV
# How the values were obtained:
# [1] = Vmax of compound was measured; format: ADME
# [2] = target: T1, Phenylethanolamine N-methyltransferase (Bos taurus, UniProt P10938); assay: Compound was tested in vitro inhibition of phenylethanolamine N-methyl-transferase (PNMT) activity using radiochemical assay
# T1 sequence (P10938 whole entry): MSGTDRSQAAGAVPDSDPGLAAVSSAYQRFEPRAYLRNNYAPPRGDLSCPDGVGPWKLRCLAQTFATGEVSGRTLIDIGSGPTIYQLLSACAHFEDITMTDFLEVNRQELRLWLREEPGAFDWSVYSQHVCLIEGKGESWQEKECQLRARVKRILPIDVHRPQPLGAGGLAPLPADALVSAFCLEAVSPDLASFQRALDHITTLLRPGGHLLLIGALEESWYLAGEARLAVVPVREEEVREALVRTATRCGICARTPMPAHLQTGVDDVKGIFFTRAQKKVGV
# [3] = substrate: N[C@@H]1CC2CC1c1cc(O)c(O)cc12; assay: (§1) Compound was tested in vitro for PNMT activity using radiochemical assay.
# Procedure, shortened: (§2)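 Bovine adrenal PNMT, partially purified through the isoelectric precipitation step. Compounds were tested as hydrobromide salts. Radiochemical assay used phosphate buffer at pH 8.0, unlabeled AdoMet (10 μM stock) plus [methyl-³H]AdoMet, and 30 min incubation at 37 °C. Reactions were quenched with borate at pH 10 and extracted into toluene/isoamyl alcohol (7:3), then scintillation-counted.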
# [4] = substrate: N[C@@H]1CC2CCC1c1ccccc12; assay: as §1; procedure, shortened: as §2
# [5] = substrate: N[C@@H]1CC2C[C@@H]1c1ccccc12; assay: as §1; procedure, shortened: as §2
molecule,measurement,setting,value
N[C@@H]1CC2CCC1c1ccccc12 (stereo not given in full),Vmax,[1],0.61 nM/mg/min
same,Ki,[2],258 µM
N[C@@H]1CC2C[C@@H]1c1ccccc12,Vmax,[1],0.08 nM/mg/min
same,Ki,[2],479 µM
N[C@@H]1CC2CC1c1c(O)cccc12 (stereo not given in full),Ki,[2],3000 µM
N[C@@H]1CC2CC1c1cc(O)ccc12 (stereo not given in full),Ki,[2],1110 µM
N[C@@H]1C2CCC1c1c(O)cccc12 (stereo not given in full),Ki,[2],4000 µM
N[C@@H]1CC2CC1c1cccc(O)c12 (stereo not given in full),Ki,[2],10000 µM
N[C@@H]1CC2CC1c1ccc(O)cc12 (stereo not given in full),Ki,[2],304 µM
N[C@@H]1C2CCC1c1cc(O)ccc12 (stereo not given in full),Ki,[2],108 µM
N[C@@H]1CC2CC1c1cc(O)c(O)cc12 (stereo not given in full),Vmax,[1],0.44 nM/mg/min
same,Ki,[2],487 µM
B1,Km,[3],686 µM
same,Km,[4],81 µM
same,Km,[5],192 µM
